NALP1 yeast inh: NALP1 inflammasome inhibitors in reconstituted yeast, colorimetric, S. cerevisiae, triplicate retest; S. cerevisiae NALP1/ASC/caspase-1 growth, X-gal OD620, 72 h; inhibition, % at 10 µM; 280,000 tested, 0.61% active; in the data active = inhibition mostly above about 24%, no sharp cut-off; inactive = mostly below about 32%
Bfl-1 A1 inh: caspase 3/7 activation in MEF A1-2A-BIM cells, primary screen, A1 inhibitor project, cell-based, luminescence, HTS; Caspase-Glo 3/7 luminescence, 3 h; percent of clofoctol response, vehicle zero; caspase activation, % (concentration not given with the values); 330,000 tested, 0.066% active;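 active = over half of replicate activation scores above 10%, or exactly half above 10 with the replicate mean above 10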
MC4R barr agon: MC4R agonists recruiting beta-arrestin, primary screen, cell-based, luminescence, agonist arm of biased-ligand search; Melanocortin receptor 4 (Homo sapiens), P32245; U2OS MC4R beta-arrestin complementation; percent of melanotan II response, DMSO zero; activation, % at 8.9 µM; 360,000 tested, 0.98% active; AID 540308, 2011;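 active = activation above a per-plate cutoff, the mean activation of sample wells on that plate plus 3 SD, cut at about 8% in these data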
Target sequence (P32245 whole entry, looked up): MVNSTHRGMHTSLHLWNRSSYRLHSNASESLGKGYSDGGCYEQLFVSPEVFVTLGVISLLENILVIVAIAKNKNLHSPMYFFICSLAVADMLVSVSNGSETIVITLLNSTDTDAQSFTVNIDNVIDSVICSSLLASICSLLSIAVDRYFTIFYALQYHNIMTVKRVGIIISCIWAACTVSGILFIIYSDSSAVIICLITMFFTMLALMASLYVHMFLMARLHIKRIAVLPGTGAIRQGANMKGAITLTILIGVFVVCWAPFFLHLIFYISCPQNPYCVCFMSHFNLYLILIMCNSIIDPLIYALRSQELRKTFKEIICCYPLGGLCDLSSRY
NALP3 yeast inh: NALP3 inflammasome inhibitors in reconstituted yeast, primary screen, luminescence, uHTS; Yeast reconstituted NLRP3/ASC/caspase-1, beta-gal luminescence, 24 h; inhibition, % at 10 µM; 330,000 tested, 0.39% active; AID 2825, 2010;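 active = inhibition of 50% or more; inactive = inhibition below 50%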;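 note: plate controls were induced DMSO wells for no effect and uninduced yeast grown without galactose for full effect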
MC4R antag cAMP: MC4R antagonists of cAMP signaling, primary screen, cell-based, TR-FRET, antagonist arm of biased-ligand search; inhibition, % at 6.5 µM; 360,000 tested, 0.48% active; MC4R-expressing cells, MTII-stimulated cAMP, LANCE TR-FRET;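 active = inhibition above its plate's cutoff, the mean of tested wells on that plate plus 3 SD, cut at about 29% in these data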;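 note: 0% = Melanotan II alone and 100% = Melanotan II plus saturating MCL0020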
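Assay system: human MC4R-expressing U2OS cells; reagent: Melanotan II stimulation of cells; dosing: 6.5 µM single dose; timing: compound 30 min, challenge 1 h, detection 1 h; signal: TR-FRET cAMP assay; replicates: one well per compound, no replicates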
TbMetRS inhib: T. brucei MetRS inhibitors, primary screen, biochemical, luminescence. 360,000 tested, 0.4% active. inhibition, % at 11.9 µM. purified T. brucei MetRS, ATP depletion, Kinase-Glo luminescence. methionyl-tRNA synthetase (Trypanosoma brucei brucei). AID 624268, 2012;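 active = inhibition above a per-plate cutoff of the control wells' mean inhibition plus 3 SD, cut at about 5.5% in these data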;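 note: 0% = DMSO wells median and 100% = median of wells with control inhibitor compound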
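Dosing: 11.9 µM single point; system: parasite MetRS enzyme; technique: luminescence of leftover ATP; times: 15 min enzyme-compound preincubation, 2 h reaction, 10 min detection, 25 °C; replicates: each compound tested once; read-out basis: percent inhibition relative to median high and low control wells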
cAMP nonselect: nonselective cAMP signaling inhibitors, parental cells, counter-screen for MC4R biased antagonist project, cell-based, TR-FRET, U2OS, forskolin, triplicate; shares compounds with MC4R antag cAMP; LANCE TR-FRET; inhibition, % at 6.5 µM; 1,600 tested, 26% active; AID 602193, 2012;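 active = mean inhibition over triplicates above the low-control well mean plus 3 SD, set per campaign, cut at about 13% in these data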;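 note: signal is single emission at 671 nm which falls as cellular cAMP rises; 0% = forskolin-stimulated wells and 100% = buffer without forskolin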
MC4R cAMP antag: MC4R cAMP antagonists, retest, confirmation, cell-based, TR-FRET; shares compounds with MC4R antag cAMP; MC4R-expressing cells, MTII-stimulated cAMP; inhibition, % at 6.5 µM; 1,600 tested, 27% active; in the data active = inhibition above about 29%;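 note: 0% = agonist stimulated wells alone and 100% = agonist stimulated wells plus saturating reference antagonist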
* hit, by the source's call; . = not tested or not shown. Hits are enriched below; roughly 2.5% of the tested compounds scored in any of these assays.

SMILES	NALP1 yeast inh	Bfl-1 A1 inh	MC4R barr agon	NALP3 yeast inh	MC4R antag cAMP	TbMetRS inhib	cAMP nonselect	MC4R cAMP antag
N#C/C(=C/c1ccc(OCc2ccc(C(=O)O)cc2)c(Br)c1)c1cccc(F)c1	1	-1	-2	0	34*	0	-3	-14
O=C(Cn1cnc2ccccc21)Nc1ccc(C(=O)O)cc1	-7	0	-2	0	9	0	.	.
Cn1c(=O)[nH]c(=O)c2c1nc(Br)n2CC(O)COc1ccc(Cl)cc1 (centres undefined)	18	0	2	14	31*	0	-4	-2
COC(=O)C1CCN(C(=O)c2cc(-c3ccco3)nc3ccccc23)CC1	.	0	0	22	3	0	.	.
COc1ccc(CC(=O)Oc2ccc(C(C)(C)C)cc2)cc1S(=O)(=O)N1CCOCC1	.	0	-3	-3	32*	0	12	14
CC1C=CC=CC=CC=CC=CC=CC=CC(OC2OC(C)C(O)C(N)C2O)CC2OC(O)(CC(O)CC(O)C(O)CCC(O)CC(O)CC(=O)OC(C)C(C)C1O)CC(O)C2C(=O)O (centres undefined)	.	.	-1	.	-20	-1	.	.
COC(=O)CNC(=O)Cn1ccc2ccccc2c1=O	18	1	-1	14	5	-1	.	.
Cc1c(NC(=O)c2cc(-c3ccccc3)nc3ccccc23)c(=O)n(-c2ccccc2)n1C	.	0	1	7	25	0	.	.
O=C(CNS(=O)(=O)c1ccc2ccccc2c1)OCc1nnc(-c2ccccc2)o1	15	0	2	26	35*	0	17*	35*
COc1ccc(Nc2nnc(SCC(=O)NC3CCCC3)s2)cc1	.	.	-1	.	0	0	.	.
CCC(C)NS(=O)(=O)c1ccc(S(=O)(=O)N(CCc2ccc(OC)c(OC)c2)Cc2cccs2)cc1 (centres undefined)	21	0	-1	8	32*	0	-10	-18
COc1ccc(C(C(=O)NC(C)(C)C)N(C(=O)CCC(=O)Nc2cc(C)on2)c2cc(C)cc(C)c2)cc1 (centres undefined)	8	-1	-1	9	1	-1	.	.
O=C(CCC1CCCCC1)Nc1cccc(C(=O)Nc2ccc(C(=O)O)cc2)c1	.	0	1	.	9	0	.	.
O=C1NC[C@H](c2ccccc2)OC(=O)[C@H](Cc2ccc(F)cc2)C/C=C\C[C@H]1CC(=O)N(CCO)Cc1ccccc1	.	-1	1	9	39*	0	-2	-6
O=C(O)CSc1c2c(nc3cc(C(=O)Nc4ccc(F)c(Cl)c4)ccc13)CCCC2	8	2	0	5	7	0	.	.
Cc1cc(NC(=O)CCN2C(=O)/C(=C\c3ccccc3)SC2=S)no1	-4	-1	2	6	1	-1	.	.
COc1ccc(-c2ccc3nncn3c2)cn1	.	.	-2	.	16	0	.	.
CC(CCC(=O)O)C1CCC2C3CCC4C[C@H](O)CCC4(C)C3CC(=O)C12C (some centres undefined)	-4	1	-1	15	9	-1	.	.
CCC(C)(C)NC(=O)CN(Cc1ccc2c(c1)OCO2)C(=O)CCC(=O)Nc1cc(C)ccn1	8	0	2	3	30*	0	-2	-5
Cc1cc(N2CCN(C)CC2)nc2ccc(NC(=S)N3CCN(c4cccc(Cl)c4)CC3)cc12	9	1	-1	16	15	0	.	.
CCSc1nnc(-c2ccncc2)o1	10	0	-2	13	3	0	.	.
O=C(Nc1nc2ccsc2c(=O)s1)C1CCC1	.	-4	1	34	-7	0	.	.
COc1ccc(C(=O)/C=C/C(=O)N(CC(=O)NC2CCCCC2)Cc2ccc(F)cc2)c(O)c1	-9	.	-4	.	29*	0	6	12
COC(=O)CSc1nnc(-c2ccc(S(=O)(=O)NCc3ccccc3Cl)cc2)o1	-8	0	1	3	36*	0	10	40*
CC1(C(=O)NS(=O)(=O)c2cccc(OC(F)F)c2)CCN1C(=O)CCc1cccs1 (centres undefined)	.	.	-2	.	5	0	.	.
SMILES	NALP1 yeast inh	Bfl-1 A1 inh	MC4R barr agon	NALP3 yeast inh	MC4R antag cAMP	TbMetRS inhib	cAMP nonselect	MC4R cAMP antag
COC(=O)[C@@]12C[C@@H](CC(=O)NCc3cccs3)C(=O)N(Cc3cccc4ccccc34)C1=CCC(C)(C)C2	.	.	.	.	.	1	.	.
CCOC(=O)C1CCCN(C(=O)Cn2sc3nc(C)cc(C)c3c2=O)C1 (centres undefined)	15	0	-1	-6	42*	0	11	30*
COc1ccccc1OCC(=O)Nc1nc(C)c(C)s1	18	-6	0	16	-3	0	.	.
O=C(N[C@H]1C/C=C\C[C@H](CC(=O)N(CCO)Cc2ccccc2)C(=O)NC[C@H](c2ccccc2)OC1=O)OCC1c2ccccc2-c2ccccc21	.	1	0	14	32*	0	4	-6
COc1cc(SC)ccc1C(=O)OCC(=O)N1CCCC1	-1	1	0	-6	3	0	.	.
C=CC(=O)N1C/C(=C/c2ccc(F)cc2)C(=O)/C(=C\c2ccc(F)cc2)C1	.	.	-5	.	40*	0	28*	22
CC(C)N1C(=O)S/C(=C/c2ccccc2OCc2ccc(C(=O)O)cc2)C1=O	-25	0	-1	1	31*	0	-4	-4
O=C(Cc1coc2ccc3ccccc3c12)N1CCN(c2ncccn2)CC1	16	0	-1	27	2	0	.	.
NC(=O)Nc1ccc(Cl)cc1	.	0	-1	-2	-3	0	.	.
O=C(NCCc1cn2ccsc2n1)C1CCCCC1	.	1	0	9	4	0	.	.
O=C(/C=C/c1cccs1)N1CCC2(CC1)Oc1ccc(Cl)cc1C(=O)C21CC(c2cccnc2)=NO1 (centres undefined)	.	0	-1	12	29*	0	-3	19
Cc1cc(NC(=O)/C(C#N)=C/c2ccc(-c3ccc(SC(F)F)cc3)o2)n(-c2ccccc2)n1	23	4	-2	2	36*	0	2	-6

Source: PubChem BioAssay (several laboratories)
